According to ChEMBL document CHEMBL1165883, “Synthesis, evaluation and computational studies on a series of acetophenone based 1-(aryloxypropyl)-4-(chloroaryl) piperazines as potential atypical antipsychotics” (2010):
Calls of active or inactive are those of the source. No cut-off for these calls is given here.

Each compound was assayed on Mus musculus (assay: Antipsychotic activity in ip dosed albino lyka mouse assessed as reversal of apomorphine-induced stereotype response administered 10 mins prior to apomorphine challenge after 10 to 30 mins).
Assay type: functional
In short: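 Mice of either sex (26–38 g) received vehicle, compound or clozapine (positive control), then apomorphine 2.5 mg kg^-1 after 10 min. Stereotypy was scored over 60 s in an inverted 500 ml beaker at 10, 15, 20, 25 and 30 min post-apomorphine: 1 = rearing, sniffing or grooming; 2 = licking or biting. Three dose levels, chosen by initial titration.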

Row | Compound | Activity
1 | CC(=O)c1ccccc1OCCCN1CCN(C(=O)c2ccccc2Cl)CC1 | Active
2 | CC(=O)c1ccccc1OCCCN1CCN(C(=O)c2ccc(Cl)cc2)CC1 | Active
3 | Clc1ccc(CN2CCN(Cc3ccc(Cl)cc3)CC2)cc1 | 1.02
4 | Clc1ccccc1CN1CCN(Cc2ccccc2Cl)CC1 | 0.86
5 | CC(=O)c1ccc(OCCCN2CCN(C(=O)c3ccc(Cl)cc3)CC2)cc1 | Active
6 | CC(=O)c1ccc(OCCCN2CCN(C(=O)c3ccccc3Cl)CC2)cc1 | Active

Each compound was assayed on Mus musculus (assay: Antipsychotic activity in ip dosed albino lyka mouse assessed as reversal of apomorphine-induced mesh climbing response administered 10 mins prior to apomorphine challenge after 10 to 30 mins).
Assay type: functional
In short: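 Mice of either sex (26–38 g), six per group, habituated singly in a wire-mesh cage (13 cm diameter, 14 cm high). Compound, saline (control) or clozapine (positive control) given ip; apomorphine 2.5 mg kg^-1 ip 10 min later. Climbing was scored over 60 s in the mesh cage at 10, 15, 20, 25 and 30 min: 1 = one–three paws on mesh, 2 = all four. Three titrated dose levels.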

Row | Compound | ED50
7 | CC(=O)c1ccccc1OCCCN1CCN(Cc2ccccc2Cl)CC1 | 10.5 mg/kg
8 | CC(=O)c1ccc(OCCCN2CCN(Cc3ccc(Cl)cc3)CC2)cc1 | 50 mg/kg
9 | CC(=O)c1ccccc1OCCCN1CCN(C(=O)c2ccccc2Cl)CC1 | inactive
10 | CC(=O)c1ccc(OCCCN2CCN(Cc3ccccc3Cl)CC2)cc1 | 23 mg/kg
11 | CC(=O)c1ccccc1OCCCN1CCN(C(=O)c2ccc(Cl)cc2)CC1 | inactive
12 | Clc1ccc(CN2CCN(Cc3ccc(Cl)cc3)CC2)cc1 | 10.5 mg/kg
13 | Clc1ccccc1CN1CCN(Cc2ccccc2Cl)CC1 | 7.2 mg/kg
14 | CC(=O)c1ccc(OCCCN2CCN(C(=O)c3ccc(Cl)cc3)CC2)cc1 | inactive
15 | CC(=O)c1ccccc1OCCCN1CCN(Cc2ccc(Cl)cc2)CC1 | 10 mg/kg
16 | CC(=O)c1ccc(OCCCN2CCN(C(=O)c3ccccc3Cl)CC2)cc1 | inactive
